Results published in the EternaBench riboswitch data.

Tested on: MS2 coat protein
Assay: apparent Kd, MS2 coat protein; higher = weaker binding; RNA-MaP array; FMN 200 µM where present
Method in brief: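 Designs on Illumina sequencing-chip clusters, transcribed by stalled E. coli RNA polymerase, were exposed to SNAP-549-labelled MS2 coat protein in doubling steps from 0.7 or 1.5 nM up to 3 µM, without and then with constant ligand. The buffer held 100 mM Tris-HCl pH 7.5, 80 mM KCl, 4 mM MgCl2, BSA, DTT, yeast tRNA and Tween-20. Apparent Kd values are medians of filtered per-cluster binding-curve fits to green signal normalised to red-channel RNA signal and control-cluster median Fmax.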

[1] = designed as: ON switch for flavin mononucleotide, no ligand
[2] = ligand present: flavin mononucleotide, designed as: ON switch for flavin mononucleotide
[3] = designed as: OFF switch for flavin mononucleotide, no ligand
[4] = ligand present: flavin mononucleotide, designed as: OFF switch for flavin mononucleotide

Row | Sequence | apparent Kd [1] [nM] | apparent Kd [2] [nM] | apparent Kd [3] [nM] | apparent Kd [4] [nM]
1 | UUAUUUAUACAAGGAUAUCUAUUAUAUUCACAUCCUACAUGAGGAUCACCCAUGUUAUAUAUUUUAGAGAAGGUGUAUUGUCUG | 27.2 | 30.8 | – | –
2 | UUAUACAUGAGGAUCUCCCAUGACAUGAGGAUCACCCAUGUGCAGGAUAUACGUGUUAUAAUAUAGUAGAAGGGCAGACUAUAU | – | – | 41.1 | 74.3
3 | UUGCCUCAGAACAUGAGGAUCACCCAUGUGCUGCGGGCAACGUAGGAUAUGAUGGUAUGAUACCAUCAGAAGGAUGAUGGUACC | 5.96 | 5.33 | – | –
4 | UGGGCGAGCCCAGUACUCACACAUGAGGAUCACCCAUGUGACGAGGAUAUAGACAGCGAUGCGUACUAGAAGGCGUCACGGUAA | – | – | 11 | 46.2
5 | AAGUUUUUACAAGGAUAUCAAUUUUUUCUAAAUUCAACAUGAGGAUCACCCAUGUAACAAUGGAGUGAGAAGGUGUUUUGGCAA | 176 | 205 | – | –
6 | UGGCCCGCCGGAGGAUAUCUACUCUGUGGUGCACUGCGUUUGCAAUACAUGAGGAUCACCCAUGUAGAGAAGGCCGAGGGCACA | – | – | – | 66.9
7 | GGAUGACAAAGUCAUCCAAUACGAACAUGAGGAUCACCCAUGUAGGAUAUGCUAGUCAAAGACUAGCAGAAGGACAUGUGCCUU | – | – | 39.2 | 238
8 | UAAGUACGAGGAUAUACAUAGAUACAGAUACAUGUAGACGUACAUGAGGAUCACCCAUGUAGAAGGCGUAUAUA | – | – | 67.9 | 239
9 | CAGUCUACAGGAUAUACAUGAGGAUCACCCAUGUAAAUUCACUUUCAGUAGUCUACAUGUAGAAGGGUAGACUG | – | – | 21.3 | 40.3
10 | AAAAGUUCAGGAUAUACAUGAGGAUCACCCAUGUAGAAAGGAAGUGUAAAAAAAAAGUGUAGAAGGGAGCAUGA | – | – | 31.7 | 29.1
11 | UGGGCUACCACAGGAUAUGCUACAUGAGGAUCACCCAUGUAAAGAAAAUCGGCAGAAGGGUGGUUAGUGCAGCAUGAAGGAGCC | 28.9 | 10.8 | – | –
12 | AGCAUGGUAGGAUAUACGGAACAUUAGGGUUUGUUGUGUGGACAUGAGGAUCACCCAUGUAGAAGGGCCGUGCA | – | – | 34 | 80.4
13 | CGUAGGAUGCAGAAGGCAUGAACAUGAGGAUCACCCAUGUCAAAAUACAUGAGGAUAUGCAUCCUACGAAAAGUGCGAAAGCAC | 4.62 | 4.3 | – | –
14 | UUAUUUGUACAAGGAUAUCUAUUAUAUUCACGUCCUACAUGAGGAUCACCCAUGUUAUAUAUUUUAGAGAAGGUGUAUUGUCUG | 31.9 | 35.3 | – | –
15 | GAGGAGUCAGGAUAUCGGGAAAGGUUGAGGAAGAGAAGAAGCGAGAAGGGACAUGAGGAUCACCCAUGUAGAAG | – | – | 52.4 | 47
16 | CUGCGUCGUGUUAGGAUAUCCAGCGGUGCGCGCCAGGAGAAGGAACAUGAGGAUCACCCAUGUAAACCGAUGGC | – | – | 12.4 | 13.4
17 | UUCUGGCUAGGAUAUACAGUGUCCACGAGUUAGUUGCCCUAACAUGAGGAUCACCCAUGUAGAAGGAGCGAGAA | – | – | 48.2 | 83.7
18 | GACUUGUCAGGAUAUCUUACAUUUGCAUCGUAGUUACCAUUGGAGAAGGGACAUGAGGAUCACCCAUGUUUGGC | – | – | 25.6 | 23.9
19 | CCAUAAAAGAUCCAAAAUUACAACAUGAGGAUCACCCAUGUGCAGGAUAUCGUGCCAGUGAUGUACGAGAAGGGCAGACUCUGC | – | – | 251 | 333

Row | Sequence | apparent Kd [1] [nM] | apparent Kd [2] [nM] | apparent Kd [3] [nM] | apparent Kd [4] [nM]
20 | GUCACGAAUGUAGGAUAUCGAGUGGAAUACACUCGAGAAGGACAUGAGGAUCACCCAUGUCAAAUGAAAGAUAAUAAACGUGAC | – | – | 14.6 | 18.8
21 | CCCUCACAUGAGGAUCACCCAUGUCAGGAUAUCCAGCCCUACUAUAAAGCGUCUGGCGGGAGAAGGGACAGGAU | – | – | 20.9 | 28.5
22 | AAAGAACAUGAGGAUCACCCAUGUGAGGAUAUGCGAAAACCGCUGACAAACCAGACGGGCAGAAGGCAUAUGGU | – | – | 56.2 | 76.3
23 | CCGAUGGUAUACUAGGAUAUGGGCGCCCUUACAUGAGGAUCACCCAUGUUAUCACAAAUCCGCGGCCAGAAGGAGUUCAUGGGAG | 176 | 134 | – | –
24 | CGGGCGCCGAAGGGCGAAAGCCCACAUGAGGAUCACCCAUGUAGAAGGAGGGAAGAAACCAAAACCUAGGAUAUACAGGCGCCC | – | – | 7.9 | 10.2
25 | CGGAUCGCAUGAGGAUAUGGUCAGCUUUGCUGACCAGAAGGCAUGUCAUAAGACAUGAGGAUCACCCAUGUAGUUAAGAUCCGA | 576 | 46.3 | – | –
26 | UGCAUGCUAGGAUAUACGGGACAUUAGGGUUCGUUGUAUGGACAUGAGGAUCACCCAUGUAGAAGGAGCGUGCU | – | – | 27.4 | 112
27 | CUUUCGUGAGGAUAUGUGGCUUCGAUCGUGAAAACGAGGCUACAGAAGGCACAUGAGGAUCACCCAUGUUCCUC | – | – | 34.4 | 454
28 | UAAACGUUCUAGAAGGUGCAUUUGUUAAACAAGCAAGGAUAUAGACAUGAGGAUCACCCAUGUCUAUUAGACAUCGGCCUACUU | – | – | 5.75 | 5.39
29 | UUUUAGUGAGGAUAUACAUUUUUUUAAUUAUUUAUAAUAUUACAUGAGGAUCACCCAUGUAGAAGGCACAUUUU | – | – | 24.3 | 22.4
30 | GGGUGGCGUAGAGGAUAUGUGGUACAUGAGGAUCACCCAUGUGCAUAUGAUGUUCGUGUGUCAUCAUAGAAGGCUACGUCGCUA | 132 | 62.9 | – | –
31 | CGAUUACGAGGAUAUUAUGGCCUCGACAUGAGGAUCACCCAUGUACAAACAUGAAUACCUUGAGAAGGCGUAGAGC | – | – | 67.7 | 67.3
32 | UUGGACGUCGUAGGAUAUGUAGGAUAAUCCUACAUGAGGAUCACCCAUGUUGACAUGGAAGAAGGACAGAAGGACGAUGUCCAU | 1120 | 87.5 | – | –
33 | CCACAUGAGGAUCACCCAUGUGACUUCUGUGGCCCGGUGUUGCAGGAUAUCGCAAGGUUAGUUGACGAGAAGGGCGACGGUGGU | – | – | 31.1 | 102
34 | UACCUGAGGCUUUGCUUUAGGCUUACAUGAGGAUCACCCAUGUAGGAUAUGGUAGGCAAAGCUUACCAGAAGGACAUGGAAAUU | – | – | 19 | 66.6
35 | AUAAUUUUAUAUAUCAUUUUAAUCAGAAGGCAUAACAUGAGGAUCACCCAUGUAAAUUAUUGUUAUGAGGAUAUGAAUUGGUUA | – | – | 14.4 | 54.8
36 | AUCAGCUCGUCAGGAUAUACGUCACUGCGUCAGCAGUGUGGUAAGGUCACAUGAGGAUCACCCAUGUAGAAGGGACGAGCUGAU | – | – | 9.4 | 117
37 | AUAGUGCGCGAGAAGGACGUACCACAUGUGGAUCACCUAUAUAAGGAACGUAGGAUAUUGCACAUGAGGAUCACCCAUGUGGAU | 41.4 | 34.1 | – | –
38 | AUCAGCUCGUCAGGAUAUAUGUCACUGCGUCAGCAGUGUGGUAAGAUCACAUGAGGAUCACCCAUGUAGAAGGGACGAGCUGAU | – | – | 30.7 | 78.8

Row | Sequence | apparent Kd [1] [nM] | apparent Kd [2] [nM] | apparent Kd [3] [nM] | apparent Kd [4] [nM]
39 | UUCCUCGUUGUGAGGAUAUCGUCCGUGUUUUGUUACGAGAAGGCACAUGAGGAUCACCCAUGUUACUUGAUGUU | – | – | 18.7 | 110
40 | AAAAUGUAAGGAUAUCGUCCCGUAAAUAUCGGGAAAAUUGUCGAGAAGGUACAUGAGGAUCACCCAUGUUCCUG | – | – | 16.7 | 18.2
41 | UGAAUGUGAGGAUAUGGUGAGUAGUGCCAGAGCGCUGCUCACCAGAAGGCACAUGAGGAUCACCCAUGUACUUG | – | – | 64.3 | 179
42 | CUGGUGUGAGGAUAUCAAAGACCUCGGGAUAGUAGCGAGGAUGAGAAGGCACAUGAGGAUCACCCAUGUAACAA | – | – | 20.9 | 33.8
43 | GGGCUCGGAGGAUAUACAUGAGGAUCACCCAUGUACUCGGGCUCUAUUGGGCUCGGGUGUAGAAGGUCGGGCUC | – | – | 14.9 | 14.6
44 | CUGUAGAUAUCAGGAUAUCUAUUUCCUACAUGAGGAUCACCCAUGUAGAUGAUCACCCAUGUAAAGGAGAAGGGAUAUCUAUAG | 342 | 180 | – | –
45 | UGUCGGAGCAGAGGAUAUUACAUGAGGAUCACCCAUGUAAAUGGAAUAAGCUGGAAACAGCAAUGUAAGAAGGCUGCUCCGACA | – | – | 70.2 | 619
46 | GCAUCCAAAGUGAGGAUAUACCUCUGGAUACAGAGGUAGAAGGCACAUGAGGAUCACCCAUGUUACUAGGAUGC | – | – | 12.9 | 17
47 | UUGCUACAUGAGGAUCACCCAUGUCAGGAUAUAGUGCAUAGCGUGGAAGCUCUGUCGAUUAGAAGGGACUGUCU | – | – | 25.2 | 27.4
48 | AGUAGACAAGGAUAUACAUGAGGAUCACCCAUGUGUGAAGGCCAGGAGGCUCCUCCCUGUAGAAGGUGUCGAGU | – | – | 104 | 293
49 | CUUAGUUUGUAGAAGGGUGACAUGAGGAUCACCCAUGUGCGUCGCCUGGAAGACCAGGGUACGCCACAGGAUAUACAAAGUAAG | 46.7 | 23.1 | – | –
50 | GGACGGUUUGUCAGGAUAUGCUCUACCUCGGUAGAGCAGAAGGGACAUGAGGAUCACCCAUGUGAAAACUGUUC | – | – | 22.8 | 25.2
51 | GGAUAGGACAGAGGAUAUACGUGCUAGAGGUACUAGCAAAAUUUCCUCACAUGAGGAUCACCCAUGUAGAAGGCUGUCCUAUCG | – | – | 17 | 461
52 | UCAAGUAUGUAGGAUAUCGAUGUCUUCGGACAUCGAGAAGGACGUACAUGAGGAUCACCCAUGUAACUUGCAUG | – | – | 60.5 | 37.4
53 | GUAGUGUAUGUAGGAUAUGUGAAGGAAACAUUUACAGAAGGACAUGAGGAUCACCCAUGUAUUUCAGUCACCAAUGUGACUGAU | – | – | 24.7 | 43.4
54 | AUGAGGUCAGGAUAUGCAUGGCGGGACUUGCGUCGUGGCGUGGAGAAGGGACAUGAGGAUCACCCAUGUGGAGA | – | – | 84.6 | 76.1
55 | CAAUUUAUAACAGGAUAUGUAAUACAAUAGUAAAUAGAAGGGUUUUAUACAUGAGGAUCACCCAUGUCAUGUGUCAUAAUUACC | – | – | 36.4 | 29.5
56 | GCCGAAAAUGUGAGGAUAUACCUAUGGAAACAUAGGUAGAAGGCACAUGAGGAUCACCCAUGUGUUUCAACGGC | – | – | 21.5 | 107
